SUMO1-SIM PPI – modulators of human SUMO1-mediated protein-protein interactions | P63165 | SUMO1 binding to a labelled peptide, TR-FRET, 1 h | inhibition, % at 20 µM | actives 0.33% (n = 360,000); in the data active = inhibition above about 37%
STEP block – inhibitors of human striatal-enriched phosphatase STEP; P54829; recombinant STEP, OMFP fluorogenic substrate, fluorescence; inhibition, % at 20 µM; actives 0.25% (n = 360,000); AID 588621;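 active = inhibition at 20 µM, scaled per plate between control wells, above about 37%, limit read from the data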;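 note: 0% = DMSO with enzyme and substrate and 100% = substrate only without enzyme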
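Measure: Control-normalized % inhibition with plate pattern correction | Test system: STEP phosphatase, cell-free reaction | Medium: pH 6.0 Bis-Tris with DTT and Tween 20 | Technique: Fluorescence, 480/540 nm | Times: Reaction 20 min, ambient temperature | Doses: Single compound dose of 20 µM, 1% DMSO final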
LMPTP block – blocks human LMPTP phosphatase. recombinant LMPTP-A, OMFP fluorogenic substrate, fluorescence intensity. inhibition, % at 20 µM. actives 0.22% (n = 360,000). AID 651560;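 active = compounds that cut the enzyme signal by at least half of the control window in the single-dose screen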;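 note: plate controls were DMSO wells with enzyme plus substrate for no effect and substrate without enzyme for full effect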
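Assay system: LMPTP-A enzyme. Input: 0.625 nM LMPTP-A final. Probe or stimulus: 400 µM OMFP. Compound dosing: single 20 µM dose. Schedule: 50 min dark incubation at room temperature. Detection: fluorescence intensity of OMFP turnover product. Read-out: percent inhibition versus substrate-only and uninhibited controls. Benchmarks: no-enzyme low control, uninhibited high control.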
DNMT1 inh – inhibitors of human DNMT1. actives 0.83% (n = 360,000). inhibition (reported as % activation of signal), % at 10 µM. P26358. DNMT1 molecular beacon, Hinp1I cleavage, fluorescence; in the data active = inhibition above about 50%
Target sequence (P26358 504-1616 limits assumed): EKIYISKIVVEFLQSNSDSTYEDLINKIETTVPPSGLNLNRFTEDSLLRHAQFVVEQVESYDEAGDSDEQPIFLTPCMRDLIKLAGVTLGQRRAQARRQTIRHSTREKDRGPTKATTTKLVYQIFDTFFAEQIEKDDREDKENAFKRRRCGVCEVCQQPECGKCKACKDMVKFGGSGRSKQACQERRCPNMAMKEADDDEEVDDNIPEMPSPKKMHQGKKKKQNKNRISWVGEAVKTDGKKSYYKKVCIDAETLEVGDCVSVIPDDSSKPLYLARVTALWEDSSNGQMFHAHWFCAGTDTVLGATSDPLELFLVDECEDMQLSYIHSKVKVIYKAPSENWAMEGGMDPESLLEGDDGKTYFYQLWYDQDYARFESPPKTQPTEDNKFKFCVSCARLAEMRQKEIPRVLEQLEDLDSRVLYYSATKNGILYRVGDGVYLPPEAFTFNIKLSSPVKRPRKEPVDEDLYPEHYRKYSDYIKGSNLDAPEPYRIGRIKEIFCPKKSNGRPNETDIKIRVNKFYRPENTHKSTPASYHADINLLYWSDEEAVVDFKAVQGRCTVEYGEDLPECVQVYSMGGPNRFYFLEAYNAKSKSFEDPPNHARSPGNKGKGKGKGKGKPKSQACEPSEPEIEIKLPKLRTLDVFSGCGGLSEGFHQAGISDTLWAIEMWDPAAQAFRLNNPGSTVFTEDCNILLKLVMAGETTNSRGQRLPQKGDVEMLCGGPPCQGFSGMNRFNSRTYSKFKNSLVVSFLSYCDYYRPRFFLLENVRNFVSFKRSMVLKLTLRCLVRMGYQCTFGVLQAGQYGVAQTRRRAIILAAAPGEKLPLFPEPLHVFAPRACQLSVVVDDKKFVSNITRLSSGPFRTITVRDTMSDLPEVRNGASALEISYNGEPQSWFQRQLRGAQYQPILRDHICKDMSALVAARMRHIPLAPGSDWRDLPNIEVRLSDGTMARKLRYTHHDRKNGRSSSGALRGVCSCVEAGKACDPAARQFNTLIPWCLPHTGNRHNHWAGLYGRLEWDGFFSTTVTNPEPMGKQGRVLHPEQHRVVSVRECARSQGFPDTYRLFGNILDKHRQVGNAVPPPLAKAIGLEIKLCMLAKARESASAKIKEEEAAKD
Scp-1 inhibitor – inhibitors of human Scp-1 phosphatase | Q9GZU7 | Recombinant Scp1, phosphopeptide, malachite green phosphate absorbance | inhibition, % at 20 µM | actives 0.88% (n = 340,000) | AID 493091;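 active = inhibition above about 50% at 20 µM, limit read from the data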;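 note: plate controls were DMSO wells with enzyme for no effect and wells lacking enzyme for full effect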
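assay system = SCP-1 phosphatase catalytic domain, residues 76-261 | buffer or medium = 50 mM Tris acetate pH 5.5, 0.005% Tween-20, 10 mM MgCl2 | incubation = enzyme reaction 45 min at room temperature, colour 5 min, stabilisation 30 min | signal = Phosphate-binding colour reagent, absorbance read at 630 nm | measure = % inhibition at 20 µM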
* marks the source's active call; other numbers are inactive results; / = no result given. Only some compounds are listed: those with a hit (about 1.7% of all), similar ones and a draw of the others.

SMILES | SUMO1-SIM PPI | STEP block | LMPTP block | DNMT1 inh | Scp-1 inhibitor
O=P(CCO)(c1ccccc1)c1ccccc1 | 0.7 | 0.4 | -0.2 | -0.8 | -5.0
O=C(c1ccc2c(=O)n3c(nc2c1)CCCCC3)N1CCCCC1 | 1.7 | -1.4 | -2.3 | 0.8 | -6.2
COc1ccccc1N(C)S(=O)(=O)c1ccc(C(=O)N(C)Cc2ccc(OC(F)F)cc2)cc1 | 6.3 | -0.2 | 1.6 | -0.8 | -7.6
CC(C(=O)Nc1ccccc1)N(C)Cc1cccs1 (stereo unspecified) | -3.4 | 0.7 | -0.3 | 1.3 | -5.9
O=C(COc1ccc2c3c(c(=O)oc2c1)CCC3)Nc1ccccn1 | 50.8* | 3.2 | 0.1 | -13.9 | -11.3
COc1cccc2nc3c(C(=O)NCCN(C)C)cccc3cc12 | -34.1 | -2.6 | 1.9 | 59.8* | 4.7
CCc1nn2c(=O)cc(COc3ccc(NC(=O)c4ccco4)cc3)nc2s1 | 4.4 | -1.5 | 0.7 | 1.1 | 7.7
CCNc1c2c3c(cccc3n(C)c1=O)C(=O)c1ccccc1-2 | / | / | / | / | -9.5
Oc1ccc(NCc2ccccc2OCc2ccccc2F)cc1 | 59.4* | 10.1 | 15.5 | -41.5 | -5.6
Cc1ccc(NC(=O)CN2C(=O)S/C(=C\c3ccc(-c4cccc(C(=O)O)c4C)o3)C2=O)cc1C | 11.1 | 68.4* | 81.8* | 53.3* | 92.0*
C[C@H]1CN([C@@H](C)CO)S(=O)(=O)c2ccc(Br)cc2O[C@H]1CN(C)C(=O)c1cccc(F)c1 | 1.3 | -2.4 | -2.3 | 3.6 | /
CCCc1nn2c(=O)cc(COc3ccc(NC(=O)c4ccco4)cc3)nc2s1 | 66.0* | -1.3 | -0.4 | -1.6 | -7.4
O=C(Cc1cccs1)OCC(=O)c1ccco1 | 4.6 | 11.0 | 2.7 | 65.2* | 70.4*
Cc1cccc(NC(=O)CNC(=O)Cn2ncc(Cl)c(Cl)c2=O)c1C | 10.9 | 8.4 | 12.1 | 83.2* | 93.3*
O=[N+]([O-])c1ccc(Nc2ccccc2)c2nonc12 | -90.2 | 8.4 | 16.0 | -9.8 | -11.0
Cc1cc(C)c(S(=O)(=O)c2cccc(Br)c2C)c(=O)[nH]1 | -2.8 | 0.3 | -0.7 | -0.1 | -5.9
Cc1cc(N2CCN(C(=O)Nc3ccccc3C#N)CC2)c2ccccc2n1 | -0.5 | 2.0 | 51.1* | -0.4 | 6.3
Fc1ccc(Nc2nnc(-c3ccncc3)s2)cc1Cl | 42.7* | -1.2 | 8.5 | 0.1 | /
O=C1NC[C@@H](CCCCN2CCN(CCc3ccccc3)C(=O)C2=O)N(Cc2ccccc2)C1=O | 2.4 | / | 0.1 | / | /
Cc1ccc2c(N)c(C)ccc2c1 | -18.3 | -1.7 | -0.6 | -9.0 | -8.5
O=C(c1[nH]c(C(F)(F)F)nc1-c1ccccc1)N1CCN(c2ccncc2)CC1 | -0.8 | -0.8 | -4.0 | 4.4 | /
Cc1nnc2c(NCC(C)c3ccccc3)nc3ccccc3n12 (stereo unspecified) | 48.3* | 2.3 | 1.2 | 2.6 | -4.0
Cc1cccc(C)c1NC(=O)CSc1nnc(-c2ccco2)c(-c2ccco2)n1 | 50.7* | 39.3* | 56.8* | 115.7* | 77.0*
CC(C)CS(=O)(=O)C1=NN2C(=N)/C(=C\c3ccc(OC(=O)c4ccco4)cc3)C(=O)N=C2S1 | -5.7 | 9.9 | 4.6 | 9.8 | 68.8*
CC1(C(=O)NS(=O)(=O)Cc2ccccc2)CCN1C(=O)Cc1cc(F)ccc1F (stereo unspecified) | 1.2 | -1.9 | -3.4 | 2.0 | /
O=[N+]([O-])c1ccccc1N/N=C/c1cccc(O)c1O | 44.6* | 9.3 | 3.2 | 43.3 | -1.8
CC(C)(C)c1cc(-c2csc(Nc3ccccc3)[n+]2Cc2ccc(C(=O)O)cc2)cc(C(C)(C)C)c1O | 41.9* | 11.9 | 1.3 | 18.7 | 17.4
COc1cc(/C=C2\C(=O)N(c3ccc(S(N)(=O)=O)cc3)N=C2C)ccc1OC(=O)c1ccco1 | 44.8* | 27.4 | 35.5 | 15.5 | 25.3
CCCCCCCCCCCC1N=C(N)NC(CCCO)=C1C(=O)OC (stereo unspecified) | 102.7* | 12.8 | 3.8 | -12.7 | 4.7
Cc1nnc2c(NCCC(C)C)nc3ccccc3n12 | -0.8 | -3.0 | -2.1 | -0.5 | -6.0
